Source: PubChem (several laboratories)
Only some compounds are listed: those with a hit (about 2.9% of all), similar ones and a draw of the others.
Dynein cargo inh: dynein cargo transport inhibition. 3617.4 mouse cells, GR-EGFP nuclear translocation imaging; test concentration mostly 20 µM; stimulated with dexamethasone, 1 µM; hits give low values. z-score, hits read low. hit rate 0.47% among 220,000;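 active = plate z-score of nuclear minus cytoplasmic receptor signal below a set negative limit, without overly bright fluorescence or cell loss, cut at about -3.5 in these data, passing the limit was not always enough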;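 also: z-score of nuclear minus cytoplasmic ring GR-EGFP intensity difference per well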
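Buffer or medium: Induction medium lacking tetracycline, stripped serum | Also added: Dexamethasone agonist, 1.0 µM final, for 30 min | Timing: 48 h induction, 1 h compound, 30 min dex at 37 °C | Detection: Formaldehyde fixation, Hoechst nuclear stain, 10x automated fluorescence imaging | Measure: Nuclear versus cytoplasmic GR-EGFP signal, averaged per well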
B2AR ag: human beta-2 adrenergic receptor agonism by FAP | P07550 | Am2.2-beta2AR cells, FAP receptor internalization, flow cytometry | hit rate 0.43% among 340,000 | response, % (concentration not given with the values);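 active = response above a set limit, near 3 SD of response in nonfluorescent compounds, cut at about 42% in these data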
Target sequence (P07550 whole entry, looked up): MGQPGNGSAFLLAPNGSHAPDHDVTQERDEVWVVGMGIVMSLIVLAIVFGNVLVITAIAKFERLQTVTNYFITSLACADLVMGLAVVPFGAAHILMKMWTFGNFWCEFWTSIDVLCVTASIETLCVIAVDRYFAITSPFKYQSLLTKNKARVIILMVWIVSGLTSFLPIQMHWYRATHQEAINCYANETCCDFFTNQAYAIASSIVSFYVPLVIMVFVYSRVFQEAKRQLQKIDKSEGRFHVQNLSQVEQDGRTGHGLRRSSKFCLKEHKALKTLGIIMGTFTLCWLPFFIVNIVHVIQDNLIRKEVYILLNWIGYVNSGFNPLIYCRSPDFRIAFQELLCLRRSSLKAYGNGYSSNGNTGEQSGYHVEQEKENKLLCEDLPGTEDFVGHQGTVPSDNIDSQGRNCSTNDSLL
MEKK2mut PB1 HTS: signal of MEK5 binding to mutant human MEKK2 PB1 domain; bead flow cytometry, Alexa488-MEK5 binding to MEKK2 mutant; percent response, % at 10 µM; hit rate 0.35% among 290,000; AID 1530; in the data active = percent response above about 24%, passing the limit was not always enough
MEKK2wt PB1 HTS: raises or lowers MEK5 binding to wildtype human MEKK2 PB1 domain; Q9Y2U5; bead flow cytometry, Alexa488-MEK5 binding to MEKK2 WT; actives lie on both sides; binding response (% of control), % at 10 µM; hit rate 1.1% among 290,000; AID 1531; in the data active = binding response below about 67% or above about 130%; inconclusive = no clear call, values can overlap the other calls; inactive = in between
ATG4B inhibitor: blocks human ATG4B protease cleavage of LC3 substrate; inhibition, % at 8.33 µM; AID 504462; Q9Y4P1; hit rate 0.51% among 340,000; ATG4B cleavage of LC3-PLA2, NBD-HPC fluorescence, 1 h; in the data active = inhibition above about 40%
MEKK3 PB1 HTS: modulators (inhibitors or enhancers) of MEK5 binding to human MEKK3 PB1 domain. Q99759. binding response (% of control), % at 10 µM. bead-based flow cytometry, Alexa488-MEK5 binding to MEKK3; actives lie on both sides; 0 = blocked by unlabeled MEK5, 100 = vehicle. hit rate 1.4% among 290,000;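 active = binding response more than 3 SD above or below the average of its plate-row segment, actives on both sides; inconclusive = wells at one plate position flagged as instrument error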;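 also: Alexa488 bead fluorescence after subtracting the streptavidin-only scavenger bead signal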
Dynein confirm: dynein cargo transport inhibition, confirmation; shares compounds with Dynein cargo inh; 3617.4 GR-EGFP nuclear translocation imaging, dexamethasone-induced; calls only at 20 µM; hit rate 69% among 1,000;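 active = inhibition of receptor movement into the nucleus at or above a set limit in both runs, with normal cell brightness and cell count; inconclusive = limit reached in only one run, brightness and count normal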;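 also: dexamethasone at 1 µM final in well for 30 min; nuclear minus cytoplasmic GR-EGFP mean intensity difference in channel 2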
An asterisk follows results filed as active; i = inactive; ? = inconclusive; / = not tested or not shown; + = active, no number.

SMILES	Dynein cargo inh	B2AR ag	MEKK2mut PB1 HTS	MEKK2wt PB1 HTS	ATG4B inhibitor	MEKK3 PB1 HTS	Dynein confirm
CC1=NN(C(N)=S)C(=O)C1N=Nc1ccccc1O (stereo unspecified)	/	10	-14	91	1	97	/
NC(=O)/C=C/C(=O)Nc1ccc(Cl)cc1	-3.7*	-1	-1	98	-11	102	i
CN1C(=O)CSc2ccc(NC(=O)NCc3cccnc3)cc21	3	-1	-2	76	0	89	/
O=C(Nc1ccc(Cl)c(-c2nc3ccccc3[nH]2)c1)c1ccc2c(c1)OCO2	2	13	-3	89	15	91	/
C=CCn1c(C)cc(C(=O)Cn2ncc(Cl)c(Cl)c2=O)c1C	-4.6*	42	-1	98	8	101	+
CCCCN(C)C1=CC2=CC(=C(C#N)C#N)CCC2CC1 (stereo unspecified)	-8.1*	-239	-8	86	-75	101	+
[O-][n+]1ccc(C(O)c2ccccc2)cc1 (stereo unspecified)	/	2	0	99	-3	98	/
O=C(/C=C/c1ccc(F)cc1)c1cc(Br)ccc1O	-3.8*	9	3	99	0	100	+
Cc1ccc(C(=O)NC(C#N)=C(Cl)Cl)cc1	-4.3*	/	-1	91	-3	97	+
CC(=O)OCCCNc1cc(Sc2ccc(C)cc2)c2nonc2c1[N+](=O)[O-]	-4.6*	9	1	105	5	130*	i
COc1ccc(N2C(=O)CC(Sc3n[nH]c(-c4cccc(C)c4)n3)C2=O)cc1 (stereo unspecified)	2	3	-5	69	-8	73	/
Cc1ccc(NC(=O)C(OC(=O)c2cc(C)oc2C)c2ccccc2)cc1 (stereo unspecified)	0.4	-3	-8	102	-5	100	/
CCCCNS(=O)(=O)c1ccc2nc(-c3cccnc3)cc(C(=O)NCCCN(CC)CC)c2c1	2	/	-9	87	/	74	/
COc1ccc(C)cc1NC(=O)c1nnn(Cc2cc(C)ccc2C)c1N	3.2	5	12	127	4	113	/
Cc1ccc(C2=NOC(=O)/C2=C\C=C\c2ccccc2)cc1	-5.6*	10	-2	90	0	82	+
Cn1cnc([N+](=O)[O-])c1S(=O)(=O)c1ccc(Cl)cc1	-4.2*	15	0	101	0	98	+
O=C1CN(C(=O)Cn2ncc(Cl)c(Cl)c2=O)c2ccccc2N1	-6.8*	11	3	103	-5	108	+
O=C(Cn1ncc(Cl)c(Cl)c1=O)c1ccc(Cl)cc1	-4*	15	-2	108	2	109	i
Cc1ccc(Cc2c(C)nc3nc(SCC(=O)NCCCN4CCCCC4)nn3c2C)cc1	/	9	0	111	3	96	/
Cc1cc(C)n(-c2ccc(C(=O)OCC(=O)Nc3cc(S(C)(=O)=O)ccc3Cl)cc2)n1	/	-6	/	/	-20	/	/
COC(=O)C1=C(C)N(CCC2=CCCCC2)C(=O)C1	-4.1*	-6	3	109	-11	110	i
O=C(CSc1nc(=O)n(CCCN2CCOCC2)c2c1CCC2)Nc1cccc(F)c1	/	-3	/	/	-1	/	/
COc1ccc(-n2ncc(Cl)c(Cl)c2=O)cc1	-6.8*	/	0	101	1	104	+
Cc1ccc(C)c(N2CCN(C(=O)Cc3cn(C)c4ccccc34)CC2)c1	-0.76	12	4	113	-10	111	/
COc1ccc(CN2CCN(C(=O)CCC(=O)c3ccc(C)s3)CC2)cc1OC	/	9	/	/	-7	/	/
SMILES	Dynein cargo inh	B2AR ag	MEKK2mut PB1 HTS	MEKK2wt PB1 HTS	ATG4B inhibitor	MEKK3 PB1 HTS	Dynein confirm
O=C(NCCC1=CCCCC1)c1ccc(Br)o1	-0.022	2	1	108	-8	104	/
O=C(/C=C/c1ccc(OC(F)F)cc1)Nc1cccc(S(=O)(=O)NC2=NCCCCC2)c1	/	17	5	107	-13	106	/
Cc1ccc(-c2csc(NC(=O)Cc3ccc(F)cc3)n2)o1	-3.9*	5	-8	93	-16	101	i
O=[N+]([O-])c1cc([N+](=O)[O-])c2cccnc2c1Oc1ccccc1O	-4.4*	51*	7	95	7	89	+
O=C(CCCCCCCC(=O)N1CCCCCC1)N1CCCCCC1	/	-8	/	/	-4	/	/
Cc1ccc(S(=O)(=O)NCCC(=O)NCC(c2cccs2)N(C)C)cc1 (stereo unspecified)	/	-3	/	/	-2	/	/
O=S(=O)(CCN(CCS(=O)(=O)C(F)(F)F)CC1CCCO1)C(F)(F)F (stereo unspecified)	-4.1*	39	-2	96	-11	97	?
O=C(COC(=O)c1cc(Br)ccc1O)Nc1ccc2c(c1)OCO2	/	14	/	/	-5	/	/
CC(C)c1ccc(N2C(=O)CC(Sc3ncn[nH]3)C2=O)cc1 (stereo unspecified)	0.81	14	4	112	-1	107	/
CN=c1scc(-c2cccs2)n1/N=C/c1ccc(O)c(O)c1O	-3.6*	106*	29	121	2	101	?
COc1ccc(OC)c(NC(=O)COC(=O)CC2CCCCC2)c1	/	7	/	/	3	/	/
O=C(OCn1ncc(Br)c(Br)c1=O)c1c(F)cccc1F	-4.8*	/	4	107	/	108	+
COc1ccc(C(=O)Nn2cnnc2)cc1OC	0.61	11	-20	93	-4	88	/
COc1cc(/C=C/[N+](=O)[O-])ccc1OCc1cccc(C(=O)O)c1	-3.6*	/	1	100	2	100	+
COc1ccccc1-c1cc(SC)c(C#N)c(=O)o1	-2.4	-2	0	109	-7	110	/
O=C(CN(c1cccc(C(F)(F)F)c1)S(=O)(=O)c1ccc(Cl)c([N+](=O)[O-])c1)NCc1ccccc1	-5.5*	-1	1	105	-3	91	+
Cc1cccc(C)c1OCC(=O)N/N=C/c1cccnc1	/	-7	7	102	3	101	/
